Compound activity: PubChem, several laboratories
The list is not random: actives were taken first. Their share in the collection is about 2.8%.
AI-2 QS modul – Vibrio harveyi AI-2 quorum sensing modulation; Vibrio harveyi JMH597 AI-2 luminescence/OD600 ratio, 9 h; hits give low values; strain lacks LuxN and CqsS sensors; 0 = neutral-control median; activity change, % at 7.5 µM; hit rate 0.4% among 300,000; AID 2094; in the data active = activity change below about -75%, passing the limit was not always enough; inconclusive = no clear call, values can overlap the other calls;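 note: luminescence divided by OD600 gain over 9 h not by final OD600 alone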
PP1 counter – counter-screen for PP5 inhibitors: inhibitors of human PP1-alpha. P62136. purified PP1alpha, OMFP fluorescence. inhibition, % at 6.7 µM. hit rate 0.9% among 320,000;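 active = inhibition above the mean inhibition of all tested compounds plus 3 SD, computed separately for each screening campaign, cut at about 15% in these data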
pCIP destab – compounds decreasing mouse p/CIP protein stability; Q05BA5; F442A p/CIP-EGFP cells, EGFP fluorescence, 16 h; decrease of EGFP signal, % at 10 µM; hit rate 0.01% among 290,000; AID 1984;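 active = EGFP signal decrease of at least 30% at 10 µM or well 3 SD below plate mean, unless failing retest; inactive = the rest, including hits failing retest or dose response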
T cruzi inh – T. cruzi replication inhibition; T. cruzi beta-gal in NIH3T3, luminescence, 90 h; inhibition, % (no concentration beside the values); hit rate 1.4% among 300,000; AID 1885;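 active = mean inhibition across valid replicates above about 55%, limit read from the data; inconclusive = mean below that limit but half or more replicates reach it; inactive = mean below it, under half of replicates reach it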;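 note: signal also drops with host cell toxicity which is not excluded here; 0% = plate median of DMSO wells and 100% = zero luminescence signal; higher percent means less beta-gal luminescence so fewer parasites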
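Incubation – ≥90 h infection period, 3 h prior cell attachment · System – NIH/3T3 fibroblasts plus reporter T. cruzi · Doses – compound pinned at 50 nL/well, DMSO · Read-out basis – percent inhibition of parasite-derived β-gal signal · Signal – luminescent β-galactosidase signal after 60 min lysis · Also added – 5000 T. cruzi trypomastigotes/well · Medium – Low-serum DMEM with 2% FBS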
UBC13 polyUb – blocks human UBC13 polyubiquitin chain formation; inhibition, % at 20 µM; hit rate 0.47% among 330,000; TR-FRET; AID 485273; in the data active = inhibition above about 45%, passing the limit was not always enough; inconclusive = no clear call, values can overlap the other calls
Target sequence (P61088 whole entry, looked up): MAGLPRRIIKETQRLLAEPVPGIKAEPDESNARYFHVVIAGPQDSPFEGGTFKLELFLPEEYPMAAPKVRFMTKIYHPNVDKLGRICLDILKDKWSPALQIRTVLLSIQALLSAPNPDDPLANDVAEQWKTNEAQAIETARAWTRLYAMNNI
JMH597 growth rt – retest Vibrio harveyi JMH597 growth inhibition. growth inhibition, % at 7.5 µM. OD600 absorbance, 9 h; lacks LuxN and CqsS sensors. hit rate 1% among 750. shares compounds with AI-2 QS modul. AID 2726;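 active = every replicate shows growth inhibition above 50%; inconclusive = at least half, but not all, replicates pass that cutoff; inactive = fewer than half of replicates pass it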
BB721 lum counter – retest counter-screen: BB721 constitutive quorum sensing luminescence decrease; shares compounds with AI-2 QS modul; inhibition, % at 7.5 µM; Vibrio harveyi BB721 luminescence, 9 h; hit rate 95% among 750;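 active = inhibition above about 80% in every replicate, not just on average, limit read from the data; inconclusive = at least half of replicates past the limit, but not all; inactive = fewer than half of replicates past the limit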
BB721 growth rt – retest Vibrio harveyi BB721 growth inhibition | shares compounds with AI-2 QS modul | OD600 absorbance, 9 h | growth inhibition, % at 7.5 µM | hit rate 3% among 750;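 active = every replicate shows growth inhibition above 50%; inconclusive = at least half but not all replicates above 50% inhibition; inactive = under half of replicates above 50% inhibition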
JMH597 AI-2 mod – Vibrio harveyi AI-2 signaling luminescence modulation – JMH597 strain, confirmation; shares compounds with AI-2 QS modul; Vibrio harveyi JMH597 AI-2 quorum sensing luminescence, 9 h; luxN and CqsS knockout, AI-2 only; hit rate 97% among 750; AID 2736; inhibition, % at 7.5 µM;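 active = every replicate shows more than 75% inhibition of signal versus neutral control wells; inconclusive = half to three quarters of replicates exceed 75% inhibition; inactive = fewer than half of replicates exceed 75% inhibition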
PP1 inh confirm – confirmation of human PP1 phosphatase inhibitors; hit rate 52% among 1,900; AID 2358; inhibition, % at 6.7 µM; purified PP1alpha, OMFP substrate fluorescence; shares compounds with PP1 counter;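 active = mean PP1 inhibition above a set limit taken from the earlier primary screen, cut at about 15% in these data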
PP5 inh counter – PP5 phosphatase inhibition, counter-screen for PP1 inhibitors. shares compounds with PP1 counter. purified PP5c, OMFP fluorescence. inhibition, % at 6.7 µM. hit rate 4% among 1,900. AID 2360;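 active = mean PP5 inhibition over triplicate wells above about 9.5% taken from the earlier PP1 screen, limit read from the data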
Target sequence (P53041 whole entry, looked up): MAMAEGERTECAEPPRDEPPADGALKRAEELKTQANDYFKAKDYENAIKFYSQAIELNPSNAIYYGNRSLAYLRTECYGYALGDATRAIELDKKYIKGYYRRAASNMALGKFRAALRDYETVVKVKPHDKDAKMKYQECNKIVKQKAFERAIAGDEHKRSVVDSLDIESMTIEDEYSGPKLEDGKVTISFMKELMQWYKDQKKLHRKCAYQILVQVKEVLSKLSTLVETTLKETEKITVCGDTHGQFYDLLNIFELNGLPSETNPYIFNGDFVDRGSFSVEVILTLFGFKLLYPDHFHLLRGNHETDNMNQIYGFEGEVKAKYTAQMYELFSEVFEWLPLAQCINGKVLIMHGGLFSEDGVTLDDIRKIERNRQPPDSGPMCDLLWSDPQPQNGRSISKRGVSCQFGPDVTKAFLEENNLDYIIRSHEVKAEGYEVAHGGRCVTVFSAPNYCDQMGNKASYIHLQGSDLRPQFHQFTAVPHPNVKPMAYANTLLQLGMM
Numbers without * were called inactive; ? = inconclusive; nt = not tested or not shown.

SMILES | AI-2 QS modul | PP1 counter | pCIP destab | T cruzi inh | UBC13 polyUb | PP1 inh confirm | PP5 inh counter | others
O=C(CSc1nc(O)cc(=O)[nH]1)N1c2ccccc2CCc2ccccc21 | 35 | 28* | 2 | -11 | 20 | -3 | -4
C/C(=N\OC(=O)NC(C)C)c1sc(-c2ccccc2)nc1C | 0 | -1 | 13 | 24 | 0 | nt | nt
Cc1ccc(CNC(=O)CCC2CCCN(Cc3cccc4cccnc34)C2)o1 (stereo unspecified) | -15 | 2 | 10 | 46 | -2 | nt | nt
Cc1cccc(N2CCN(C(=O)c3ccc(N4CCCC4=O)cc3)CC2C)c1 (stereo unspecified) | 18 | -5 | -7 | 14 | -12 | nt | nt
Cc1ccc(OCCNCc2ccccc2)c(C)c1 | nt | 1 | -4 | 8 | 7 | nt | nt
ClC(Cl)(Cl)c1nc(N/N=C/c2ccncc2)c2ccccc2n1 | 7 | 22* | -2 | -13 | -14 | 18* | -3
COc1cc(NC(=O)Cc2c(C(=O)O)[nH]c3ccccc23)cc(OC)c1OC | 17 | 18* | 6 | -16 | -6 | 2 | -1
CCn1c(SCC(=O)Nc2cc(C)on2)nc2sc3c(c2c1=O)CCCC3 | 33 | 23* | -10 | -1 | -15 | 28* | -2
CC1CC1C(=O)OCC(=O)NNC(=O)COc1ccc(Br)cc1 (stereo unspecified) | 8 | 5 | nt | -2 | 1 | nt | nt
COc1ccccc1CNC(=O)c1cn(C)c2ccc(S(=O)(=O)N3CCCCC3)cc2c1=O | 25 | -3 | 9 | -10 | 13 | nt | nt
COc1cc(NC(=O)c2cnc(N)s2)cc(C(=O)Nc2cccc(C(F)(F)F)c2)c1 | 4 | 32* | -4 | 7 | 17 | 34* | 1
Cc1cccc(N2CCN(C(=O)c3c(Cl)cnn3C)CC2)c1C | 18 | -4 | -9 | 4 | -4 | nt | nt
COc1cccc(/C=N/NC(=O)CSc2nnc(C)n2-c2ccccc2)c1O | 6 | 1 | 1 | -17 | -7 | nt | nt
COc1cc2cc(CCCOC(=O)c3ccc(F)cc3)oc(=O)c2cc1OC | nt | 2 | nt | nt | -1 | nt | nt
Cc1ccc(Cl)cc1NC(=O)C1C2CCC(O2)C1C(=O)O (stereo unspecified) | 18 | 52* | -1 | -10 | 1 | 10 | 16*
Cc1nnsc1NC(=O)OCc1ccccc1Cl | 11 | -3 | -6 | 14 | 2 | nt | nt
CC(C)(C)c1ccc(C(=O)NCC(=O)OCC(=O)c2ccc3c(c2)-c2ccccc2C3)cc1 | -8 | 20* | 0 | -6 | -4 | 14 | 0
C/C(Cn1nnc([N+](=O)[O-])n1)=N\NC(=O)c1ccc(C)cc1 | 15 | 0 | -10 | 49 | nt | nt | nt
O=C1COc2ccc(C(=O)COC(=O)/C=C/c3ccc(Br)o3)cc2N1 | -96* | 22* | nt | -8 | 19 | 26* | -1 | JMH597 growth rt=12;BB721 lum counter=99*;BB721 growth rt=1;JMH597 AI-2 mod=99*
O=c1cc(-c2ccccc2)nc2c(-c3ccccc3)c(C(F)(F)F)[nH]n12 | -17 | 33* | -2 | -7 | 2 | 33* | 0
COc1ccc2cc(OCC(=O)NNC(=O)Nc3ccc(C(C)=O)cc3)ccc2c1 | 10 | 43* | -2 | -4 | -9 | 41* | -2
Cc1cc(C)n2nc(SCC(=O)N3CCN(c4ccccc4)CC3)nc2n1 | nt | nt | nt | nt | 1 | nt | nt
CCOC(=O)N1CCN(C(=O)c2nn(C)c3c2CSc2ccccc2-3)CC1 | 33 | 5 | 2 | 2 | -4 | nt | nt
C#CCOCCOCCOCCNc1nc(N2CCN(C(=O)CCCCCCCCCCNC(=O)[C@H](CCCCN)n3cc(C[C@@H](C)CC)nn3)CC2)nc(N2CCN(C(=O)CCCCCCCCCCNC(=O)[C@@H]([C@H](C)O)n3cc(C)nn3)CC2)n1 | nt | 61* | nt | nt | 118* | 47* | 4
CCOC(=O)c1[nH]c(C)c(C(=O)N2CCN(c3ccccc3OC)CC2)c1C | 14 | 2 | 0 | -8 | -2 | nt | nt
SMILES | AI-2 QS modul | PP1 counter | pCIP destab | T cruzi inh | UBC13 polyUb | PP1 inh confirm | PP5 inh counter | others
O=C(c1cccs1)N1N=C(c2ccccc2)CC1c1ccccc1O (stereo unspecified) | 7 | 25* | -8 | 57* | 0 | 19* | -3
NC(=S)Nc1cccc(Cl)c1 | 2 | -4 | 9 | -11 | 7 | nt | nt
CCOC(=O)Cc1csc(NC(=O)c2sc3nc4ccc(CC)cc4cc3c2N)n1 | 26 | 30* | -5 | -8 | -5 | 25* | -2
COC(=O)c1ccc(CNC(=O)COC(=O)c2cccs2)cc1 | nt | nt | nt | nt | -9 | nt | nt
CCOC(=O)Cc1cc(=O)n(-c2nc3ccccc3s2)[nH]1 | 58 | 44* | -4 | 0 | -11 | -3 | -5
CCOC(=O)c1cc(NC(=O)C2C3CCC(O3)C2C(=O)O)cc(C(=O)OCC)c1 (stereo unspecified) | 24 | 57* | 21 | -6 | 1 | 13 | 19*
Cc1ccccc1Oc1nc(-c2ccccn2)nc2ccccc12 | 22 | 20* | -6 | 16 | 8 | 16* | 0
N#CCC(=O)N/N=C/c1cc(Br)ccc1OCc1cccc2ccccc12 | 23 | 21* | 10 | 11 | -7 | -1 | 1
O=C(NCCc1ccc(Cl)cc1)c1ccc(CNc2c(N3CCOCC3)c(=O)c2=O)cc1 | 7 | 9 | -6 | -4 | -4 | nt | nt
O=C(O)c1cc(-c2ccc(Cl)cc2)n(-c2ccc(F)cc2)n1 | -13 | 47* | -6 | -13 | -1 | 37* | -2
O=C(O)C1=CC[C@@H](c2ccc(Cl)cc2)N(S(=O)(=O)c2ccc(Cl)cc2)[C@H]1c1cccc(Cl)c1 | nt | 23* | nt | nt | -33 | 12 | -4
Cc1ccccc1NC(=O)c1cnc2ccccn2c1=O | -2 | -3 | -5 | -1 | -4 | nt | nt
